# Experimental data taken from ChEMBL document CHEMBL1147875, “Novel 1-oxyl-2-substitutedphenyl-4,4,5,5-tetramethylimidazolines: synthesis, selectively analgesic action, and QSAR analysis” (2007).
# Legend:
# Mus musculus [1] = test: Analgesic activity in ICR mouse assessed as pain threshold variation at 0.13 mmol/kg, ip after 30 mins by tail flick test; format: functional
# Outline: (§1)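 Male ICR mice (25 2 g), 12/12 light/dark cycle, 21 2 °C, acclimated one day. Single ip injection in 0.2 ml saline with 0.01 ml DMSO and 0.02 ml Tween 80. Tail-flick pain threshold measured before dosing (BPT) and at 30 min intervals for 150 min. PTV = (post-dose threshold − BPT)/BPT, averaged per animal. Saline controls; ANOVA, p < 0.05.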
# Mus musculus [2] = test: Analgesic activity in ICR mouse assessed as pain threshold variation at 0.13 mmol/kg, ip after 120 mins by tail flick test; format: functional; outline: as §1
# Mus musculus [3] = test: Analgesic activity in ICR mouse assessed as pain threshold variation at 0.13 mmol/kg, ip after 60 mins by tail flick test; format: functional; outline: as §1
# Aorta [4] = test: Vasorelaxant activity in rat aortic strips assessed as inhibition of noradrenaline-induced vasoconstriction at 20 umol/l; format: functional; design: scale not given: the % may be the effect or the level left
# Mus musculus [5] = test: Effect on bleeding time in ICR mouse tail at 1.3 mmol/kg, ip after 30 mins; format: functional
# Outline: (§2)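 Mice given 1.30 mmol/kg body weight. Tail bleeding time measured before dosing and at 5, 15, 30 and 60 min after dosing. Saline as vehicle control.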
# Mus musculus [6] = test: Effect on bleeding time in ICR mouse tail at 1.3 mmol/kg, ip after 15 mins; format: functional; outline: as §2
# Aorta [7] = test: Vasorelaxant activity in rat aortic strips assessed as inhibition of noradrenaline-induced vasoconstriction at 500 umol/l; format: functional; design: scale not given: the % may be the effect or the level left
# Mus musculus [8] = test: Analgesic activity in ICR mouse assessed as pain threshold variation at 0.13 mmol/kg, ip after 90 mins by tail flick test; format: functional; outline: as §1
# Aorta [9] = test: Vasorelaxant activity in rat aortic strips assessed as inhibition of noradrenaline-induced vasoconstriction at 100 umol/l; format: functional; design: scale not given: the % may be the effect or the level left
# Mus musculus [10] = test: Analgesic activity in ICR mouse assessed as pain threshold variation at 0.13 mmol/kg, ip after 150 mins by tail flick test; format: functional; outline: as §1
# Mus musculus [11] = test: Effect on bleeding time in ICR mouse tail at 1.3 mmol/kg, ip after 5 mins; format: functional; outline: as §2
# Mus musculus [12] = test: Effect on bleeding time in ICR mouse tail at 1.3 mmol/kg, ip after 60 mins; format: functional; outline: as §2
# Mus musculus [13] = test: Analgesic activity in ICR mouse assessed as pain threshold variation at 0.0013 mmol/kg, ip after 150 mins by tail flick test; format: functional, organism-based; outline: as §1
# Mus musculus [14] = test: Analgesic activity in ICR mouse assessed as pain threshold variation at 0.013 mmol/kg, ip after 120 mins by tail flick test; format: functional, organism-based; outline: as §1
# Mus musculus [15] = test: Analgesic activity in ICR mouse assessed as pain threshold variation at 0.0013 mmol/kg, ip after 30 mins by tail flick test; format: functional, organism-based; outline: as §1
# Mus musculus [16] = test: Analgesic activity in ICR mouse assessed as pain threshold variation at 0.0013 mmol/kg, ip after 60 mins by tail flick test; format: functional, organism-based; outline: as §1
# Mus musculus [17] = test: Analgesic activity in ICR mouse assessed as pain threshold variation at 0.013 mmol/kg, ip after 90 mins by tail flick test; format: functional, organism-based; outline: as §1
# Mus musculus [18] = test: Analgesic activity in ICR mouse assessed as pain threshold variation at 0.013 mmol/kg, ip after 60 mins by tail flick test; format: functional, organism-based; outline: as §1
# Mus musculus [19] = test: Analgesic activity in ICR mouse assessed as pain threshold variation at 0.013 mmol/kg, ip after 30 mins by tail flick test; format: functional, organism-based; outline: as §1
# Mus musculus [20] = test: Analgesic activity in ICR mouse assessed as pain threshold variation at 0.013 mmol/kg, ip after 150 mins by tail flick test; format: functional, organism-based; outline: as §1
# Mus musculus [21] = test: Analgesic activity in ICR mouse assessed as pain threshold variation at 0.0013 mmol/kg, ip after 90 mins by tail flick test; format: functional, organism-based; outline: as §1
# Mus musculus [22] = test: Analgesic activity in ICR mouse assessed as pain threshold variation at 0.0013 mmol/kg, ip after 120 mins by tail flick test; format: functional, organism-based; outline: as §1
Structure (SMILES),Activity (Mus musculus [1]),Activity (Mus musculus [2]),Activity (Mus musculus [3]),Activity (Aorta [4]) [%],TIME (Mus musculus [5]) [h],TIME (Mus musculus [6]) [h],Activity (Aorta [7]) [%],Activity (Mus musculus [8]),Activity (Aorta [9]) [%],Activity (Mus musculus [10]),TIME (Mus musculus [11]) [h],TIME (Mus musculus [12]) [h],also measured
CN(C)c1ccc(C2=NC(C)(C)C(C)(C)N2[O])cc1,30.4,34.3,35.5,8.02,0.0329,0.033,40,36.2,26,27.9,0.0331,0.0327,
CC1(C)N=C(c2ccc([N+](=O)[O-])cc2)N([O])C1(C)C,56.5,35.9,60.5,7.36,0.0329,0.0331,36.5,58,24.4,52.3,0.0332,0.033,
CC1(C)N=C(c2ccc(Cl)c(Cl)c2)N([O])C1(C)C,50.6,28.8,72.8,6.74,0.0331,0.0331,34.4,55.7,22.7,27,0.0334,0.033,
CC1(C)N=C(c2ccc3c(c2)OCO3)N([O])C1(C)C,52.8,58.3,65,8.1,0.0328,0.0324,37.4,74,24.5,25.4,0.0326,0.0324,
CC1(C)N=C(c2ccccc2[N+](=O)[O-])N([O])C1(C)C,38.4,23.4,66.9,6.98,0.0326,0.0327,35.6,57.2,20.4,19.7,0.0326,0.0324,
CC1(C)N=C(c2ccccc2F)N([O])C1(C)C,62.2,62,67.8,5,0.0328,0.0329,23.4,63.3,14.9,86.8,0.0331,0.0326,Activity (Mus musculus [13]): 44.5; Activity (Mus musculus [14]): 49.8; Activity (Mus musculus [15]): 31.3; Activity (Mus musculus [16]): 33.5; Activity (Mus musculus [17]): 50.7; Activity (Mus musculus [18]): 51.3; Activity (Mus musculus [19]): 49.3; Activity (Mus musculus [20]): 64.5; Activity (Mus musculus [21]): 31.8; Activity (Mus musculus [22]): 30.4
CC1(C)N=C(c2ccccc2O)N([O])C1(C)C,48.6,70.2,45.4,6.01,0.0325,0.0329,20.3,64.2,13.4,62.2,0.0324,0.0324,
Cc1ccc(C2=NC(C)(C)C(C)(C)N2[O])cc1,40.2,35.2,53.6,7,0.0328,0.0324,31.8,43.7,20,25.5,0.0327,0.0328,
CC1(C)N=C(c2ccc(Cl)cc2Cl)N([O])C1(C)C,39.6,30.5,63.3,6.86,0.0326,0.033,34.8,48.4,23,14.8,0.0329,0.0327,
CC1(C)N=C(c2ccc(Br)cc2)N([O])C1(C)C,41.3,60,35.6,6.89,0.0324,0.0326,34.8,59.8,23,76.5,0.0324,0.0326,
CC1(C)N=C(c2ccc(O)cc2)N([O])C1(C)C,55.7,55.5,70.8,5.36,0.0326,0.0325,8.71,75.9,7.66,29.9,0.0328,0.0327,
COc1cc(C2=NC(C)(C)C(C)(C)N2[O])ccc1O,54.2,43.2,42.9,5.98,0.0327,0.0323,6.55,66.3,6.09,40.9,0.0327,0.0329,
CC1(C)N=C(c2cccc(O)c2)N([O])C1(C)C,49.6,72.7,50.3,7.06,0.0331,0.0326,35.7,54,23,70.8,0.033,0.0326,Activity (Mus musculus [13]): 33.5; Activity (Mus musculus [14]): 59.9; Activity (Mus musculus [15]): 24.2; Activity (Mus musculus [16]): 25.6; Activity (Mus musculus [17]): 42.8; Activity (Mus musculus [18]): 37.8; Activity (Mus musculus [19]): 35.7; Activity (Mus musculus [20]): 52.1; Activity (Mus musculus [21]): 30.7; Activity (Mus musculus [22]): 35.2
CC1(C)N=C(c2cccc([N+](=O)[O-])c2)N([O])C1(C)C,49.8,43.5,66.4,6.72,0.0327,0.0324,34.3,47.4,22.1,41.8,0.0329,0.0328,
COc1ccc(C2=NC(C)(C)C(C)(C)N2[O])cc1,35.3,68.7,103,6.88,0.0331,0.0324,35.1,99.3,23.1,53,0.0327,0.0331,Activity (Mus musculus [13]): 22.6; Activity (Mus musculus [14]): 50.2; Activity (Mus musculus [15]): 14.9; Activity (Mus musculus [16]): 55.2; Activity (Mus musculus [17]): 82.5; Activity (Mus musculus [18]): 89.7; Activity (Mus musculus [19]): 25; Activity (Mus musculus [20]): 34.4; Activity (Mus musculus [21]): 50.5; Activity (Mus musculus [22]): 38.4
COc1ccc(C2=NC(C)(C)C(C)(C)N2[O])cc1OC,44.9,78.4,60.2,6.66,0.0332,0.033,33.7,59.5,22.3,55.6,0.0329,0.0335,
COc1ccc(C2=NC(C)(C)C(C)(C)N2[O])cc1O,33.1,56.4,48.2,5.36,0.0328,0.0325,16.6,48.4,11,59.8,0.0326,0.0326,
CC1(C)N=C(c2ccc(Cl)cc2)N([O])C1(C)C,59.3,50.8,66.3,7.19,0.0328,0.0326,36.6,61.7,23.8,84.5,0.0331,0.0326,
CC1(C)N=C(c2ccccc2)N(O)C1(C)C,40.6,32.14,36.99,5.44,,,17.25,34,11.04,33.48,,,Time (Mus musculus [5]): 119.3 s; Time (Mus musculus [6]): 117.4 s; Time (Mus musculus [11]): 118.2 s; Time (Mus musculus [12]): 118.2 s
COc1ccc(C2=NC(C)(C)C(C)(C)N2[O])c(OC)c1,42,71.2,59.7,7.33,0.0327,0.0324,37.1,62.5,24,32.4,0.0331,0.0328,
